# Test results: ChEMBL document CHEMBL4177770, “Discovery of MK-6169, a Potent Pan-Genotype Hepatitis C Virus NS5A Inhibitor with Optimized Activity against Common Resistance-Associated Substitutions” (J Med Chem, 2018)
# Positions count from the first letter of the chain named.
# What was measured:
# [1] = molecular target: T1, Nonstructural protein 5A (Hepatitis C virus) (UniProt Q5L478); experiment: Inhibition of NS5A Q30R mutant in HCV genotype 1a infected in HuH7 replicon cells assessed as decrease in viral replication after 3 days by RT-PCR method; format: cell-based; details: Hepatitis C virus subtype 1a
# T1 sequence (whole entry): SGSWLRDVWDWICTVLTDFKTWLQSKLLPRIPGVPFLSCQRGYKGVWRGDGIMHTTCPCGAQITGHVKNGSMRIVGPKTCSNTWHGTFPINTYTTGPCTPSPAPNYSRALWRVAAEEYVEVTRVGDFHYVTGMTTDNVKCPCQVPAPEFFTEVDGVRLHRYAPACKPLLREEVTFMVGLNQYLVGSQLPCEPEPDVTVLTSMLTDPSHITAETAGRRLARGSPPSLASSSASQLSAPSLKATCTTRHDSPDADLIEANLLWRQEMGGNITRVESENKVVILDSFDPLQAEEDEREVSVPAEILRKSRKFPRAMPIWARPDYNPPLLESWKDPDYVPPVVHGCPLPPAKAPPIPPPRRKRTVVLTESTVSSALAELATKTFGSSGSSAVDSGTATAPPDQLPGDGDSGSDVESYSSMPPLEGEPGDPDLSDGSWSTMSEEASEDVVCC
# [2] = molecular target: T1, Nonstructural protein 5A (Hepatitis C virus); experiment: Inhibition of NS5A L31M mutant in HCV genotype 1b infected in HuH7 replicon cells assessed as decrease in viral replication after 3 days by RT-PCR method; format: cell-based; details: Hepatitis C virus subtype 1b
# [3] = Resistance ratio of EC90 for NS5A L31M mutant in HCV genotype 2b infected in HuH7 replicon cells to EC90 for NS5A in HCV genotype 1a infected in HuH7 replicon cells; format: cell-based
# [4] = Half life in Beagle dog at 1 mg/kg, iv by LC/MS method; format: ADME, organism-based, Canis lupus familiaris; details: in vivo
# Procedure, shortened: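 Beagle dogs, two animals per group, dosed IV at 1 mg/kg in 60% PEG200. Plasma was prepared from collected blood by centrifugation, and compound was quantified by LC/MS.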
# [5] = Resistance ratio of EC90 for NS5A L31M/Y93H double mutant in HCV genotype 1b infected in HuH7 replicon cells to EC90 for NS5A in HCV genotype 1a infected in HuH7 replicon cells; format: cell-based
# [6] = test system: Hepatitis C virus subtype 1a; experiment: Resistance ratio of EC90 for NS5A Y93H mutant in HCV genotype 1a infected in HuH7 replicon cells to EC90 for NS5A in HCV genotype 1a infected in HuH7 replicon cells; format: cell-based
# [7] = Half life in Wistar Han rat at 2 mg/kg, iv by LC/MS method; format: ADME, organism-based; details: in vivo
# Procedure, shortened: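 Male Wistar Han rats, two per group, dosed IV at 2 mg/kg in 60% PEG200. Plasma was obtained by centrifuging the blood, and compound concentrations were measured by LC/MS.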
# [8] = Oral bioavailability in Wistar Han rat at 10 mg/kg by LC/MS method; format: ADME, organism-based; details: in vivo
# Procedure, shortened: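 Male Wistar Han rats, two per dosing group, dosed orally at 10 mg/kg in 10% TWEEN. Plasma was separated from collected blood by centrifugation and analysed by LC/MS.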
# [9] = Resistance ratio of EC90 for NS5A A30T mutant in HCV genotype 3a infected in HuH7 replicon cells to EC90 for NS5A in HCV genotype 1a infected in HuH7 replicon cells; format: cell-based
# [10] = molecular target: T1, Nonstructural protein 5A (Hepatitis C virus); experiment: Inhibition of NS5A L30H mutant in HCV genotype 4a infected in HuH7 replicon cells assessed as decrease in viral replication after 3 days by RT-PCR method; format: cell-based; details: Hepatitis C virus subtype 4a
# [11] = test system: Hepatitis C virus subtype 1a; experiment: Resistance ratio of EC90 for NS3 R155K/V36M double mutant in HCV genotype 1a infected in HuH7 replicon cells to EC90 for NS5A in HCV genotype 1a infected in HuH7 replicon cells; format: cell-based
# [12] = test system: NS3 (Hepatitis C virus), A3EZJ3 [R155K]; experiment: Inhibition of NS3 R155K mutant in HCV genotype 1a infected in HuH7 replicon cells assessed as decrease in viral replication after 3 days by RT-PCR method; format: cell-based; details: Hepatitis C virus subtype 1a
# [13] = Resistance ratio of EC90 for NS5A A30K mutant in HCV genotype 3a infected in HuH7 replicon cells to EC90 for NS5A in HCV genotype 1a infected in HuH7 replicon cells; format: cell-based
# [14] = test system: T2, Nonstructural protein 5A (Hepatitis C virus), Q5L478 [Y93N]; experiment: Inhibition of NS5A Y93N mutant in HCV genotype 1a infected in HuH7 replicon cells assessed as decrease in viral replication after 3 days by RT-PCR method; format: cell-based; details: Hepatitis C virus subtype 1a
# T2 sequence (whole entry): T1 sequence (whole entry) with Y93N
# [15] = Tmax in Wistar Han rat at 100 mg/kg, po by LC/MS method; format: ADME, organism-based; details: in vivo
# Procedure, shortened: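 Single rising oral dose study in fed male Wistar Han rats, dosed PO in 10% TWEEN at the indicated doses. Plasma was obtained by centrifuging the blood, and compound levels were determined by LC/MS.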
# [16] = test system: T3, Nonstructural protein 5A (Hepatitis C virus), Q5L478 [L28M,Y93H]; experiment: Inhibition of NS5A L28M/Y93H double mutant in HCV genotype 1b infected in HuH7 replicon cells assessed as decrease in viral replication after 3 days by RT-PCR method; format: cell-based; details: Hepatitis C virus subtype 1b
# T3 sequence (whole entry): T1 sequence (whole entry) with L28M, Y93H
compound,measurement,setting,value
COC(=O)N[C@H](C(=O)N1CCC[C@H]1c1ncc(-c2cc(F)c3c(c2)O[C@@H](c2ccc(C4CC4)s2)n2c-3cc3cc(-c4cnc([C@@H]5CCCN5C(=O)[C@@H](NC(=O)OC)[C@@H]5CCOC(C)(C)C5)[nH]4)ccc32)[nH]1)C(C)C,EC90,[1],120 pM
same,EC90,[2],1.6 pM
same,Ratio,[3],4
same,half-life,[4],5.8 h
same,Ratio,[5],45
same,Ratio,[6],8
same,half-life,[7],5.4 h
same,bioavailability,[8],6.6%
same,Ratio,[9],1
same,EC90,[10],72 pM
same,Ratio,[11],< 1
same,EC90,[12],1.9 pM
same,Ratio,[13],4
same,EC90,[14],69 pM
same,Tmax,[15],2 h
same,EC90,[16],65 pM
